The text below walks through data of ChEMBL document CHEMBL1133092, “Drug delivery systems based on trimethyl lock lactonization: poly(ethylene glycol) prodrugs of amino-containing compounds” (J Med Chem, 2000).

As usually defined, the IC50 is the point on the concentration scale where inhibition reaches its midpoint. The low end stands for greater potency, the high end for weaker potency. Broadly, the half-life is the time in which the quantity being followed falls by half. Read a high half-life as slow decline. As a reminder, the T/C is the ratio of treated to control.

The subject of one data set is P388. Put plainly: Growth Inhibition of P388/0 cell lines. The data set is classed as functional, cell-based. Conditions: Mus musculus. Summed up:
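P388/0 murine leukemia cells seeded at 2 × 10^3 cells/well, exposed to serial dilutions for 3 days at 37 °C, 5% CO2. Alamar Blue then added and plates read after a further 4 h at 37 °C. IC50 taken from absorbance vs dilution factor plots.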

The nature of data set [1]: Half life in Rat plasma. Type of data set: ADME. An outline of the steps:
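Conjugate dissolved in distilled water (20 mg/100 µL), then 900 µL rat plasma added. Aliquots incubated at 37 °C for various times, quenched with methanol-acetonitrile (1:1) and filtered. Remaining conjugate measured by HPLC with UV detection at 254 nm (DNR) or 280 nm (ara-C). Run in duplicate. t1/2 calculated from α phase.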

Data set [2] deals with M109. The data set can be described thus: In vivo screening in M109 syngeneic solid mouse tumor model (i.p.). The data set is classed as functional. An outline of the steps:
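Female balb/c mice (20-25 g) implanted subcutaneously in the left flank with about 1 × 10^6 M109 cells on day 0. Dosed intraperitoneally at 3 mg/kg/dose (DNR content) on days 1 and 4; 6 per group with untreated controls. % T/C of median tumor volumes taken when control median reached ~2000 mm3.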

Data set [3] in a line: Half life in buffer at pH 7.4. The data set is classed as ADME. Summed up:
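Conjugate dissolved at 5 mg/mL in 0.1 M pH 7.4 PBS and incubated at 37 °C for various periods. Analysed by HPLC with UV detection at 254 nm (DNR) or 280 nm (ara-C). Run in duplicate.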

The subject of data set [4] is M109. Put plainly: In vivo screening in M109 syngeneic solid mouse tumor model (i.v.). The data set is classed as functional. Summed up:
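Female balb/c mice (20-25 g) implanted subcutaneously in the left flank with about 1 × 10^6 M109 cells on day 0. Dosed intravenously at 3 mg/kg/dose (DNR content) on days 3 and 6; 6 per group with untreated controls. % T/C of median tumor volumes taken when control median reached ~2000 mm3.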

Data set [5] is described as follows: Half life in Cell media. The data set is classed as ADME.

Compound `CCC(=O)NCCC(=O)Oc1cc(C)cc(C)c1C(C)(C)CC(=O)NC1CC(O[C@H]2C[C@](O)(C(C)=O)Cc3c(O)c4c(c(O)c32)C(=O)c2c(OC)cccc2C4=O)OC(C)C1O` (stereo not given in full) came in with an IC50 with P388 of 0.203 µM. For the same compound, the figures for the half-life in data set [1], in data set [3] and in data set [5] were 0.2 h, greater than 24 h and 80 h, respectively. Also, the T/C in the data set with M109 [2] stood at 101.2%; with M109 [4], 63.7%.
As for `CCC(=O)NC(C)C(=O)Oc1c(C)ccc(C)c1C(C)(C)CC(=O)NC1CC(O[C@H]2C[C@](O)(C(C)=O)Cc3c(O)c4c(c(O)c32)C(=O)c2c(OC)cccc2C4=O)OC(C)C1O` (stereo not given in full), in the data set on P388, the midpoint of inhibition, the IC50, lay at 0.389 µM. In addition, the half-life in data set [1] was 21 h; in data set [3], greater than 24 h; in data set [5], 36 h. In addition, the results for the T/C in the data set on M109 [2] and with M109 [4] were 153.6% and 52.5%, respectively.
Compound `CCC(=O)NCCOCCOC(=O)Oc1cc(C)cc(C)c1C(C)(C)CC(=O)NC1CC(O[C@H]2C[C@](O)(C(C)=O)Cc3c(O)c4c(c(O)c32)C(=O)c2c(OC)cccc2C4=O)OC(C)C1O` (stereo not given in full) had an IC50 with P388 of 0.142 µM. Further, the half-life in data set [1] is 1.1 h; in data set [3], greater than 24 h; in data set [5], 38 h. The T/C with M109 [2] worked out at 57.1%; in the data set on M109 [4], 118.4%.
Compound `CCC(=O)NC(C)C(=O)Oc1cc(C)cc(C)c1C(C)(C)CC(=O)NC1CC(O[C@H]2C[C@](O)(C(C)=O)Cc3c(O)c4c(c(O)c32)C(=O)c2c(OC)cccc2C4=O)OC(C)C1O` (stereo not given in full) showed an IC50 with P388 of 0.043 µM. Further, the half-life is 1.9 h in data set [1], greater than 24 h in data set [3] and 14 h in data set [5]. Besides, the T/C in the data set with M109 [2] is 62.8%; in the data set with M109 [4] it was 92.5%.
Take `CCC(=O)NCCC(=O)Oc1c(C)ccc(C)c1C(C)(C)CC(=O)NC1CC(O[C@H]2C[C@](O)(C(C)=O)Cc3c(O)c4c(c(O)c32)C(=O)c2c(OC)cccc2C4=O)OC(C)C1O` (stereo not given in full): in the data set with P388, the IC50 came out at 0.411 µM. Also, the results for the half-life in data set [1], in data set [3] and in data set [5] were 8 h, greater than 24 h and 94 h, respectively. Also, the T/C is 114.8% in the data set on M109 [2] and 31.6% in the data set with M109 [4].
